# Measurements published in ChEMBL document CHEMBL1124086, “Inhibition of copper-dependent amine oxidases by some hydrazides of pyrrol-1-ylbenzoic and pyrrol-1-ylphenylacetic acids” (J Med Chem, 1988).
# Assays:
# [1] = Ki value measured for the inhibition of copper dependent amine oxidase in bovine plasma; type: cell-free
# How it was run: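 Bovine plasma amine oxidase, 36 µg/mL (0.2 µM), in 0.1 M phosphate buffer, pH 7.2. Benzylamine at 0.5, 2.5 and 5 mM, with no preincubation. Rate measured as benzaldehyde formed per minute at 37 °C. Apparent Ki taken from Dixon plots.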
# [2] = Effect on placental diamine oxidase (0.1 uM) after 0 min of incubation at pH 7.2; set-up: species or system Homo sapiens; conditions: read-out: I50
# How it was run: (§1)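 Purified human placental diamine oxidase at 0.1 µM in 0.1 M phosphate buffer, pH 7.2, at 37 °C. Inhibitor added at zero time. After preincubation, saturating 3 mM p-[(dimethylamino)methyl]benzylamine added. Product aldehyde followed at 250 nm (E = 10.400 M-1 cm-1). I50 is the concentration giving 50% loss of activity. Two experiments in duplicate.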
# [3] = Effect on placental diamine oxidase (0.1 uM) after 30 min of incubation at pH 7.2; set-up: species or system Homo sapiens; conditions: read-out: I50; how it was run: as §1
# [4] = Ki value measured for the inhibition of human placenta diamine oxidase
# How it was run: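 Human placental diamine oxidase, 47 µg/mL (0.2 µM), in 0.1 M phosphate buffer, pH 7.2, with no preincubation. […] oxidation followed at 250 nm at 37 °C. Apparent Ki estimated from Dixon plots.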
# Rattus norvegicus [5] = species: Rattus norvegicus; assay: Brain mitochondrial activity measured at 0 min of incubation at 1 uM concentration; type: functional
# How it was run: (§2)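 Rat brain mitochondria isolated by differential centrifugation of homogenates in 0.25 M sucrose, pH 7.4, then suspended in 0.1 M phosphate buffer, pH 7.2, at 37 °C. Inhibitor added at zero time, then saturating 1 mM kynuramine added after the incubation period. MAO activity read fluorimetrically. Percent inhibition reported from three experiments in duplicate.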
# Rattus norvegicus [6] = species: Rattus norvegicus; assay: Brain mitochondrial activity measured at 0 min of incubation at 10 uM concentration; type: functional; how it was run: as §2
# Rattus norvegicus [7] = species: Rattus norvegicus; assay: Brain mitochondrial activity measured at 0 min of incubation at 100 uM concentration; type: functional; how it was run: as §2
# Rattus norvegicus [8] = species: Rattus norvegicus; assay: Brain mitochondrial activity measured at 120 min of incubation at 1 uM concentration; type: functional; how it was run: as §2
# Rattus norvegicus [9] = species: Rattus norvegicus; assay: Brain mitochondrial activity measured at 120 min of incubation at 10 uM concentration; type: functional; how it was run: as §2
# Rattus norvegicus [10] = species: Rattus norvegicus; assay: Brain mitochondrial activity measured at 120 min of incubation at 100 uM concentration; type: functional; how it was run: as §2
# [11] = Effect on plasma amine oxidase (0.1 uM) after 15 min of incubation at pH 7.2; type: cell-free; conditions: 0.25 h, read-out: I50
# How it was run: (§3)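 Purified bovine plasma amine oxidase at 0.1 µM in 0.1 M phosphate buffer, pH 7.2, at 37 °C. Inhibitor added at zero time and preincubated. Saturating 3 mM benzylamine then added and benzaldehyde formation read at 250 nm (E = 12.500 M-1 cm-1). I50 is the concentration halving activity. Two experiments in duplicate.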
# [12] = Effect on plasma amine oxidase (0.1 uM) after 30 min of incubation at pH 7.2; type: cell-free; conditions: 0.5 h, read-out: I50; how it was run: as §3
# [13] = Effect on plasma amine oxidase (0.1 uM) after 0 min of incubation at pH 7.2; type: cell-free; conditions: 0 h, read-out: I50; how it was run: as §3
# [14] = Effect on plasma amine oxidase (0.1 uM) after 60 min of incubation at pH 7.2; type: cell-free; conditions: 1 h, read-out: I50; how it was run: as §3
Ki [1] [µM],IC50 [2] [µM],IC50 [3] [µM],Ki [4] [µM],IC50 [11] [µM],IC50 [12] [µM],IC50 [13] [µM],IC50 [14] [µM],SMILES,Inhibition (Rattus norvegicus [5]) [%],Inhibition (Rattus norvegicus [6]) [%],Inhibition (Rattus norvegicus [7]) [%],Inhibition (Rattus norvegicus [8]) [%],Inhibition (Rattus norvegicus [9]) [%],Inhibition (Rattus norvegicus [10]) [%]
0.7,50,10,100,,,,,NNC(=O)Cc1cccc(-n2cccc2)c1,0,2,3,0,3,15
0.8,50,10,10,,,,,CC(C)=NNC(=O)Cc1ccc(-n2cccc2)cc1,0,0,0,12,12,18
10,100,50,,,,,,Cc1ccc(C)n1-c1ccc(CC(=O)NN)cc1,0,0,2,0,0,3
85,100,100,110,,,,,NNC(=O)c1cccc(-n2cccc2)c1,0,0,0,0,5,8
300,100,100,250,,,,,NNC(=O)c1ccccc1-n1cccc1,0,0,0,3,5,6
0.5,10,10,10,,,,,NNC(=O)Cc1ccc(-n2cccc2)cc1,0,0,6,2,4,9
80,200,50,100,,,,,NNC(=O)c1ccc(-n2cccc2)cc1,0,0,0,2,16,18
,,,,10,10,100,5,NNC(=O)c1ccncc1 [ISONIAZID],12,14,19,16,16,22
